Screens (PubChem BioAssay)
B2AR ag: activates human beta-2 adrenergic receptor causing internalization; response, % (concentration not given with the values); Am2.2-beta2AR cells, FAP receptor internalization, flow cytometry; AID 504454; hit rate 0.43% among 340,000;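 active = response above a set limit, near 3 SD of response in nonfluorescent compounds, cut at about 42% in these data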
Target sequence (P07550 whole entry, looked up): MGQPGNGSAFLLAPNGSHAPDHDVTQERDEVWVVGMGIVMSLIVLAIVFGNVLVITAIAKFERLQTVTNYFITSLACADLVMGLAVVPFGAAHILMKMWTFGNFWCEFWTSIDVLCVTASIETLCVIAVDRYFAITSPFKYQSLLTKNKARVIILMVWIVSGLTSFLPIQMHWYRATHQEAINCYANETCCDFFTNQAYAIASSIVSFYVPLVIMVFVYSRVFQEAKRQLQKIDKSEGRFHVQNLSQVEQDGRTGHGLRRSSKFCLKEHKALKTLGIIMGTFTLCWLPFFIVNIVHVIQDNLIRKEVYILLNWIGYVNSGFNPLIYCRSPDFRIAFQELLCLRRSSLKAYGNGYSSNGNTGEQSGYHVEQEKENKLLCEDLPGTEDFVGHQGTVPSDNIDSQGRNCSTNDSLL
VLA-4 inh: inhibition in a human VLA-4 binding assay; VLA-4 expressing cells, ligand binding flow cytometry; P13612; AID 2557; hit rate 0.2% among 330,000; inhibition, % (about 7 µM as worked out from the volumes in the protocol); in the data active = inhibition above about 50%
CHOP UPR activ: activators of apoptotic arm of unfolded protein response (CHOP) | CHO-CHOP luciferase reporter, UPR activation, luminescence; percent of tunicamycin response over DMSO baseline | activation, % at 10 µM | hit rate 0.34% among 330,000;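 active = at 10 µM dose, activation of 40% or more, normalized to positive control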
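System: CHO-CHOP luciferase reporter cell line; amount: 500 cells/well; buffer or medium: F12 medium containing 10% fetal bovine serum; incubation: 6 h compound exposure at 37 °C after overnight seeding; measured by: luciferase luminescence after 10 min with Steady-Glo reagent; evaluation: % reporter activation, DMSO baseline versus tunicamycin full activation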
CHOP inhibitor: CHOP inhibition in unfolded protein response; CHO-K1 CHOP-promoter luciferase, tunicamycin-induced, 15-18 h; inhibition, % at 10 µM; hit rate 3.8% among 220,000;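 active = compounds that reduced the stress-induced luciferase reporter signal by more than about 70% of percent inhibition, limit read from the data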
XBP1 UPR activ: adaptive UPR (XBP1) activation. activation, % at 20 µM. hit rate 0.33% among 330,000. CHO-XBP1 luciferase reporter, IRE1-XBP1 UPR activation, luminescence; percent of tunicamycin response, DMSO as zero;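 active = versus positive control, 20 µM dose yields 30% or more activation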
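Material: CHO-XBP1 cells stably carrying IRE1-XBP1-driven luciferase reporter / Amount: 1000 cells per well / Compound: 20 µM, 1% DMSO / Times: 6 h treatment, 37 °C / Detection: luciferase luminescence / Measure: % activation of reporter signal versus tunicamycin and DMSO controls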
B2AR ag CP1: human beta-2 adrenergic receptor agonism, cherry pick | shares compounds with B2AR ag | Am2.2-beta2AR cells, FAP surface receptor, flow cytometry; hits give low values | percent response (surface receptor), % at 10 µM | hit rate 25% among 1,100 | AID 540358;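 active = surface receptor percent response at or below 58%, roughly 3 SD from nonfluorescent compounds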
B2AR FAP counter: flagged in Am2.2 fluorescence counterscreen for beta-2AR agonists | shares compounds with B2AR ag | Am2.2 cells, FAP fluorogen flow cytometry; hits give low values | calls only at 10 µM | 1,100 tested, under 10 active | AID 588765;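 active = percent response below a set limit in fluorescence channel 1 and below 50% in channel 8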
Of the large screens only hits and unclear results are named; the others gave an inactive call (follow-up assays come after a bar, where shown); ! = a repeat was not active. This is one part of a sample in which hits are shown more often than they occur.

Fc1cc(F)c(C2SCCN2C(=S)Nc2cccc(C(F)(F)F)c2)c(F)c1 (stereo not drawn)	none
CCC1CCCCN1S(=O)(=O)c1ccc(NC(=O)c2nc(S(C)(=O)=O)ncc2Cl)cc1 (stereo not drawn)	none (no result: CHOP inhibitor)
O=C(C1CCCO1)N1CCN(C(=S)Nc2cccc(F)c2)CC1 (stereo not drawn)	none (no result: CHOP inhibitor)
Cc1cc(C)cc(NC(=S)N2C3CCCC2CC(NC(=O)C2CC2)C3)c1 (stereo not drawn)	none (no result: CHOP inhibitor)
CCN(CC)C(=O)CSc1nc(-c2ccccc2)cc(=O)[nH]1	none | B2AR ag CP1 inactive | B2AR FAP counter inactive
CCOc1ccc(S(=O)(=O)Nc2ccc(C(=O)NCc3ccncc3)cc2)cc1	none (no result: CHOP inhibitor)
Cc1ccsc1C(=O)N1CCN(S(=O)(=O)c2cccc(F)c2)CC1	none (no result: CHOP inhibitor)
O=C(COC(=O)c1ccc2c(c1)C(=O)N(Cc1ccco1)C2=O)NCC(F)(F)F	none (no result: CHOP inhibitor)
O=C(c1cc(COc2ccc(F)cc2Cl)on1)N1CC2C[C@@H]3CC1C[C@H](C2)C3	B2AR ag 86.9 (no result: CHOP inhibitor) | B2AR ag CP1 22.7 | B2AR FAP counter inactive
Cc1ccc(C(=O)OCC(=O)NC2CCCC2)cc1C	none (no result: CHOP inhibitor)
CCOc1ccc(Br)cc1/C=N/O	none
COCc1nnc(NC(=O)C(C)C)s1	B2AR ag 52.9 | B2AR ag CP1 inactive | B2AR FAP counter inactive
CCn1c2c(c3cc(C(=O)O)ccc31)CCCC2=O	none
COc1ccc(CC(=O)Nc2ccc3c(c2)C(=O)N(CCC(=O)O)C3=O)cc1	none (no result: CHOP inhibitor)
CC(C)CN(CC(C)C)S(=O)(=O)c1cc([N+](=O)[O-])ccc1N1CCCCCC1	B2AR ag 52 | B2AR ag CP1 inactive | B2AR FAP counter inactive
Cc1ccc(N2CC(C(=O)OCC(=O)c3ccc[nH]3)CC2=O)cc1 (stereo not drawn)	none (no result: CHOP inhibitor)
COc1ccc2[nH]c3c(c2c1)CCN1C(=O)C(CC(=O)NCc2cccc(C(F)(F)F)c2)C[C@H](C(=O)N(C(C)C)C(C)C)[C@@]31C (stereo partly drawn)	none (no result: VLA-4 inh, CHOP inhibitor)
O=C(CN(Cc1ccc(F)cc1)C(=O)c1ccco1)NCc1ccc(F)cc1	none
COc1ccc(NS(=O)(=O)c2cc(NC(=O)c3nc4nc(C)cc(C)n4n3)ccc2C)cc1	none | B2AR ag CP1 inactive | B2AR FAP counter inactive
CC(NC(=O)c1ccco1)c1nc(-c2ccccc2)no1 (stereo not drawn)	none (no result: CHOP inhibitor)
OC(c1cc(C(F)(F)F)nc2c(C(F)(F)F)cccc12)C1CCCCN1 (stereo not drawn)	none (no result: CHOP inhibitor) | B2AR ag CP1 inactive | B2AR FAP counter inactive
C#CCN1Cc2ccccc2Oc2cc(Br)ccc2S1(=O)=O	none (no result: VLA-4 inh, CHOP inhibitor)
CCCCNC1=CC(=O)C(=O)c2ccccc21	none
CN(C(=O)CSc1nc(-c2ccc(C(C)(C)C)cc2)c(C#N)c(=O)[nH]1)C1CCCCC1	none (no result: CHOP inhibitor) | B2AR ag CP1 inactive | B2AR FAP counter inactive
COc1ccc(NC(=O)c2cc(S(=O)(=O)NCC3COc4ccccc4O3)ccc2F)cc1 (stereo not drawn)	none
CC(C)OC(=O)Cn1cc(C#N)c2ccccc21	none
CCOC(=O)c1ccc(N=c2sc(C(=O)OC)cc(=O)n2-c2ccc(C(=O)OCC)cc2)cc1	B2AR ag 48.1 | B2AR ag CP1 49.7 | B2AR FAP counter inactive
Cc1ccc(C(=O)N2CCN(c3ccc(NC(=O)c4ccc(Br)o4)cc3)CC2)cc1	CHOP inhibitor 72 | B2AR ag CP1 inactive | B2AR FAP counter inactive
CC(=O)Oc1ccc(N2C(=O)C3C4C=CC(CO)(O4)C3C2=O)cc1 (stereo not drawn)	none
COc1ccc(S(=O)(=O)Nc2ccc3c(c2)C(=O)N([C@H](C)CO)C[C@H](C)[C@@H](CN(C)S(=O)(=O)c2cccs2)O3)cc1	none (no result: CHOP inhibitor)
O=C(NNC(=O)c1cccnc1Cl)c1ccc(F)cc1	none (no result: CHOP inhibitor)
CCOC(=O)c1ccc(NC(=O)Cc2coc3cc4c(cc23)CCC4)cc1	B2AR ag 69, CHOP inhibitor 77 | B2AR ag CP1 45 | B2AR FAP counter inactive
O=C(OCC(=O)N1CCCCCC1)c1ccc[nH]c1=O	none (no result: CHOP inhibitor)
Cc1ccc(-n2nc3c(N4CCC(C(=O)NCc5ccccc5C)CC4)nnc(C)c3c2C)cc1	none (no result: CHOP inhibitor)
Cc1cc(C)n(-c2nnc(C)n2/N=C/c2ccccc2OCc2ccccc2Cl)n1	none
COC(=O)c1cc(NC(=O)Cn2c(=O)oc3ccccc32)cc(C(=O)OC)c1	B2AR ag 71 (no result: CHOP inhibitor) | B2AR ag CP1 inactive | B2AR FAP counter inactive
NS(=O)(=O)c1ccc(CNc2nc(-c3cccnc3)nc3ccccc23)cc1	none (no result: CHOP inhibitor) | B2AR ag CP1 inactive | B2AR FAP counter inactive
NC(=O)c1ccc(N2CCN(S(=O)(=O)c3ccccc3)CC2)c([N+](=O)[O-])c1	none
CCOC(=O)C1CCN(S(=O)(=O)c2cc(C(=O)OC)n(C)c2)CC1	none (no result: CHOP inhibitor)
CN(C)C(CNS(=O)(=O)c1ccc2ccccc2c1)c1ccccc1 (stereo not drawn)	none (no result: CHOP inhibitor)
Clc1cccc(CNc2nc(-c3cccnc3)nc3ccccc23)c1	none (no result: VLA-4 inh, CHOP inhibitor)
COc1ccccc1NS(=O)(=O)c1cccc(NC(=O)c2nc3nc(C)cc(C)n3n2)c1	none | B2AR ag CP1 inactive | B2AR FAP counter inactive
Cc1cccc(OCc2nnc(-c3ccc(F)cc3)o2)c1	none (no result: CHOP inhibitor) | B2AR ag CP1 inactive | B2AR FAP counter inactive
CCOc1ccc(NC(=O)Cc2ccc(S(=O)(=O)N3CCCCC3)cc2)cc1OCC	none (no result: CHOP inhibitor)
COC(=O)C1=C(C)NC(C)=C(C(=O)OC)C1/C=C/c1ccccc1	none
CCCC(=O)N(C1CC(C)C(C#N)(C#N)C1(C#N)C#N)N(C)C (stereo not drawn)	B2AR ag 43 | B2AR ag CP1 34 | B2AR FAP counter inactive
O=C(CCN1C(=O)C2C3C=CC(C4CC34)C2C1=O)Oc1ccc(Br)cc1 (stereo not drawn)	none
COC(=O)c1ccc(OCC(O)CN2CCN(CC(O)COc3ccc(C(=O)OC)cc3)CC2)cc1 (stereo not drawn)	none (no result: CHOP inhibitor)
COc1cc2ncc(S(=O)(=O)c3ccccc3)c(N3CCCC(C)C3)c2cc1OC (stereo not drawn)	B2AR ag 69 (no result: CHOP inhibitor) | B2AR ag CP1 9.0 | B2AR FAP counter inactive
Fc1ccc([C@@H]2CCNC[C@H]2COc2ccc3c(c2)OCO3)cc1	B2AR ag 44.5! | B2AR ag CP1 inactive | B2AR FAP counter inactive
COc1ccc(NC(=O)COc2ccc(S(=O)(=O)N3CCOCC3)cc2C)cc1OC	none (no result: CHOP inhibitor) | B2AR ag CP1 inactive | B2AR FAP counter inactive
CCOc1ccc(CNC(=O)C2CCN(c3nnc(C)c4c(C)n(-c5ccc(C)cc5)nc34)CC2)cc1	B2AR ag 55 (no result: CHOP inhibitor) | B2AR ag CP1 inactive | B2AR FAP counter inactive
CNCc1ccccc1Sc1cc(O)ccc1O	B2AR ag 68 | B2AR ag CP1 inactive | B2AR FAP counter inactive
CC(NC(=O)C1CCCN1S(=O)(=O)c1cccc2cccnc12)c1ccccc1 (stereo not drawn)	B2AR ag 56.1 | B2AR ag CP1 inactive | B2AR FAP counter inactive
O=C(O)COc1ccccc1/C=N/NC(=O)CSc1nnc(SCc2cccc3ccccc23)s1	none
